≈ marks a conversion by molar mass, not a printed value.
Assays:
Assay type in all cases: functional
[1] = test system: Staphylococcus epidermidis; experiment: Antibacterial activity against Staphylococcus epidermidis isolated from patient with diabetic foot infection assessed as percent resistant isolates after 18 to 24 hrs by broth microdilution method
How it was run: (§1)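 Aerobes subcultured on Trypticase soy blood agar, then broth microdilution in cation-adjusted Mueller-Hinton broth. Trays prepared in-house with twofold dilutions and stored at −70°C. Overnight colonies suspended to about 5 × 10^5 CFU/ml final. Read after 18 to 24 h at 37°C. QC strains included S. aureus ATCC 29213 and E. coli ATCC 25922.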

Proteus vulgaris = experiment: Antibacterial activity against Proteus vulgaris isolated from patient with diabetic foot infection assessed as percent resistant isolates after 18 to 24 hrs by broth microdilution method; how it was run: as §1
Streptococcus agalactiae = experiment: Antibacterial activity against Streptococcus agalactiae isolated from patient with diabetic foot infection assessed as percent resistant isolates after 18 to 24 hrs by broth microdilution method
How it was run: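 Streptococci subcultured on Trypticase soy blood agar and tested by broth microdilution in cation-adjusted Mueller-Hinton broth with lysed horse blood. In-house twofold dilution trays stored at −70°C. About 5 × 10^5 CFU/ml final inoculum from overnight colonies. Read after 18 to 24 h at 37°C.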

[2] = test system: Corynebacterium minutissimum; experiment: Antibacterial activity against Corynebacterium minutissimum isolated from patient with diabetic foot infection assessed as percent resistant isolates after 48 hrs by broth microdilution method
How it was run: (§2)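 Isolates subcultured on Trypticase soy blood agar. Broth microdilution in cation-adjusted Mueller-Hinton broth with lysed horse blood, using in-house twofold dilution trays stored at −70°C. Inoculum from overnight colonies at about 5 × 10^5 CFU/ml final. Read after 18 to 24 h at 37°C, up to 48 h for some Corynebacterium strains.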

[3] = test system: Staphylococcus haemolyticus; experiment: Antibacterial activity against Staphylococcus haemolyticus isolated from patient with diabetic foot infection after 18 to 24 hrs by broth microdilution method
[4] = test system: Corynebacterium urealyticum; experiment: Antibacterial activity against Corynebacterium urealyticum isolated from patient with diabetic foot infection after 48 hrs by broth microdilution method
How it was run: (§3)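 Isolates were subcultured on Trypticase soy blood agar. Broth microdilution used cation-adjusted Mueller-Hinton broth with lysed horse blood, in-house trays of twofold drug dilutions stored at −70°C. Colonies from overnight growth gave a final inoculum of about 5 × 10^5 CFU/ml. Trays were read after 18 to 24 h at 37°C, up to 48 h for some strains.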

Staphylococcus aureus [5] = experiment: Antibacterial activity against methicillin-sensitive Staphylococcus aureus isolated from patient with diabetic foot infection assessed as percent resistant isolates after 18 to 24 hrs by broth microdilution method
How it was run: (§4)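 Isolates grown on Trypticase soy blood agar, then tested by broth microdilution in unsupplemented cation-adjusted Mueller-Hinton broth. In-house trays held serial twofold drug dilutions and were stored at −70°C. Overnight colonies were suspended to a final inoculum near 5 × 10^5 CFU/ml, and trays read after 18–24 h at 37°C. QC strains: S. aureus ATCC 29213, E. coli ATCC 25922.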

[6] = test system: Corynebacterium amycolatum; experiment: Antibacterial activity against Corynebacterium amycolatum isolated from patient with diabetic foot infection after 48 hrs by broth microdilution method; how it was run: as §3
Corynebacterium simulans [7] = experiment: Antibacterial activity against Corynebacterium simulans isolated from patient with diabetic foot infection after 48 hrs by broth microdilution method; how it was run: as §3
Staphylococcus aureus [8] = experiment: Antibacterial activity against methicillin-resistant Staphylococcus aureus isolated from patient with diabetic foot infection assessed as percent resistant isolates after 18 to 24 hrs by broth microdilution method; how it was run: as §4
Corynebacterium accolens = experiment: Antibacterial activity against Corynebacterium accolens isolated from patient with diabetic foot infection after 48 hrs by broth microdilution method; how it was run: as §3
Corynebacterium simulans [9] = experiment: Antibacterial activity against Corynebacterium simulans isolated from patient with diabetic foot infection assessed as percent resistant isolates after 48 hrs by broth microdilution method; how it was run: as §2
[10] = test system: Corynebacterium amycolatum; experiment: Antibacterial activity against Corynebacterium amycolatum isolated from patient with diabetic foot infection assessed as percent resistant isolates after 48 hrs by broth microdilution method; how it was run: as §2
Staphylococcus aureus [11] = experiment: Antibacterial activity against methicillin-resistant Staphylococcus aureus isolated from patient with diabetic foot infection after 18 to 24 hrs by broth microdilution method; how it was run: as §4
Staphylococcus aureus [12] = experiment: Antibacterial activity against methicillin-sensitive Staphylococcus aureus isolated from patient with diabetic foot infection after 18 to 24 hrs by broth microdilution method
How it was run: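 Subcultured on Trypticase soy blood agar, then broth microdilution in cation-adjusted Mueller-Hinton broth. Trays were made in-house with serial twofold drug dilutions and stored at −70°C. Inoculum was colonies from overnight growth, final approximately 5 × 10^5 CFU/ml. MIC was read after 18 to 24 h at 37°C. QC strains: S. aureus ATCC 29213 and E. coli ATCC 25922.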

[13] = test system: Corynebacterium minutissimum; experiment: Antibacterial activity against Corynebacterium minutissimum isolated from patient with diabetic foot infection after 48 hrs by broth microdilution method; how it was run: as §3
Corynebacterium jeikeium = experiment: Antibacterial activity against Corynebacterium jeikeium isolated from patient with diabetic foot infection assessed as percent resistant isolates after 48 hrs by broth microdilution method; how it was run: as §2
Corynebacterium xerosis = experiment: Antibacterial activity against Corynebacterium xerosis isolated from patient with diabetic foot infection after 48 hrs by broth microdilution method; how it was run: as §3
Escherichia coli = experiment: Antibacterial activity against Escherichia coli isolated from patient with diabetic foot infection after 18 to 24 hrs by broth microdilution method
How it was run: (§5)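 Isolates were subcultured on Trypticase soy blood agar and tested by broth microdilution in cation-adjusted Mueller-Hinton broth. In-house trays of twofold drug dilutions were stored at −70°C. Overnight colonies gave a final inoculum of about 5 × 10^5 CFU/ml. Plates were read after 18 to 24 h at 37°C.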

Enterobacter cloacae = experiment: Antibacterial activity against Enterobacter cloacae isolated from patient with diabetic foot infection assessed as percent resistant isolates after 18 to 24 hrs by broth microdilution method; how it was run: as §1
Pseudomonas aeruginosa [14] = experiment: Antibacterial activity against Pseudomonas aeruginosa isolated from patient with diabetic foot infection assessed as percent resistant isolates after 18 to 24 hrs by broth microdilution method; how it was run: as §1
Klebsiella pneumoniae [15] = experiment: Antibacterial activity against Klebsiella pneumoniae isolated from patient with diabetic foot infection after 18 to 24 hrs by broth microdilution method; how it was run: as §5
Providencia rettgeri [16] = experiment: Antibacterial activity against Proteus rettgeri isolated from patient with diabetic foot infection after 18 to 24 hrs by broth microdilution method; how it was run: as §5
Proteus mirabilis = experiment: Antibacterial activity against Proteus mirabilis isolated from patient with diabetic foot infection assessed as percent resistant isolates after 18 to 24 hrs by broth microdilution method; how it was run: as §1
Providencia rettgeri [17] = experiment: Antibacterial activity against Proteus rettgeri isolated from patient with diabetic foot infection assessed as percent resistant isolates after 18 to 24 hrs by broth microdilution method; how it was run: as §1
Klebsiella pneumoniae [18] = experiment: Antibacterial activity against Klebsiella pneumoniae isolated from patient with diabetic foot infection assessed as percent resistant isolates after 18 to 24 hrs by broth microdilution method; how it was run: as §1
Klebsiella oxytoca = experiment: Antibacterial activity against Klebsiella oxytoca isolated from patient with diabetic foot infection assessed as percent resistant isolates after 18 to 24 hrs by broth microdilution method; how it was run: as §1
Pseudomonas aeruginosa [19] = experiment: Antibacterial activity against Pseudomonas aeruginosa isolated from patient with diabetic foot infection after 18 to 24 hrs by broth microdilution method; how it was run: as §5

SMILES | Activity [1] | Activity (Proteus vulgaris) | Activity (Streptococcus agalactiae) | MIC50 [3] | MIC90 [3] | MIC50 [4] | MIC90 [4] | Activity (Staphylococcus aureus [5]) | MIC50 [6] | MIC90 [6] | MIC50 (Corynebacterium simulans [7]) | MIC90 (Corynebacterium simulans [7]) | Activity (Staphylococcus aureus [8]) | MIC50 (Corynebacterium accolens) | MIC90 (Corynebacterium accolens) | MIC50 (Staphylococcus aureus [11]) | MIC90 (Staphylococcus aureus [11]) | MIC50 (Staphylococcus aureus [12]) | MIC90 (Staphylococcus aureus [12]) | MIC50 [13] | other results
CCC[C@@H]1C[C@@H](C(=O)N[C@@H]([C@H]2O[C@H](SC)[C@H](O)[C@@H](O)[C@H]2O)[C@H](C)Cl)N(C)C1 [CLINDAMYCIN] | 33% | 0% | 33% | 0.125 µg/mL (≈ 0.294 µM) | 8 µg/mL (≈ 18.8 µM) | > 64 µg/mL | > 64 µg/mL | 0% | > 64 µg/mL | > 64 µg/mL | 2 µg/mL (≈ 4.71 µM) | > 64 µg/mL | 39% | 2 µg/mL (≈ 4.71 µM) | > 64 µg/mL | 0.125 µg/mL (≈ 0.294 µM) | > 64 µg/mL | 0.125 µg/mL (≈ 0.294 µM) | 0.25 µg/mL (≈ 0.588 µM) | > 64 µg/mL | Activity [2]: 100%; Activity (Corynebacterium simulans [9]): 78%; Activity [10]: 100%; MIC90 [13]: > 64 µg/mL; Activity (Corynebacterium jeikeium): 100%; MIC50 (Corynebacterium xerosis): 2 µg/mL (≈ 4.71 µM); MIC90 (Corynebacterium xerosis): > 64 µg/mL
C[C@@H](O)[C@H]1C(=O)N2C(C(=O)O)=C(S[C@@H]3CN[C@H](CNS(N)(=O)=O)C3)[C@H](C)[C@H]12 [DORIPENEM] | 67% | 0% | 0% | 0.5 µg/mL (≈ 1.19 µM) | 16 µg/mL (≈ 38 µM) | 1 µg/mL (≈ 2.38 µM) | 8 µg/mL (≈ 19 µM) | 0% | 1 µg/mL (≈ 2.38 µM) | 8 µg/mL (≈ 19 µM) | 0.125 µg/mL (≈ 0.297 µM) | 0.25 µg/mL (≈ 0.595 µM) | 100% | 0.125 µg/mL (≈ 0.297 µM) | 0.25 µg/mL (≈ 0.595 µM) | 0.5 µg/mL (≈ 1.19 µM) | 8 µg/mL (≈ 19 µM) | 0.03 µg/mL (≈ 0.0713 µM) | 0.03 µg/mL (≈ 0.0713 µM) | 1 µg/mL (≈ 2.38 µM) | MIC50 (Escherichia coli): 0.03 µg/mL (≈ 0.0713 µM); MIC90 (Escherichia coli): 0.03 µg/mL (≈ 0.0713 µM); Activity (Enterobacter cloacae): 0%; Activity (Pseudomonas aeruginosa [14]): 7%; MIC50 (Klebsiella pneumoniae [15]): 0.06 µg/mL (≈ 0.143 µM); MIC90 (Klebsiella pneumoniae [15]): 0.125 µg/mL (≈ 0.297 µM); MIC50 (Providencia rettgeri [16]): 0.125 µg/mL (≈ 0.297 µM); MIC90 (Providencia rettgeri [16]): 0.25 µg/mL (≈ 0.595 µM); Activity (Proteus mirabilis): 0%; Activity (Providencia rettgeri [17]): 0%; MIC90 [13]: 8 µg/mL (≈ 19 µM); Activity (Klebsiella pneumoniae [18]): 0%; Activity (Klebsiella oxytoca): 0%; MIC50 (Corynebacterium xerosis): 0.125 µg/mL (≈ 0.297 µM); MIC90 (Corynebacterium xerosis): 0.25 µg/mL (≈ 0.595 µM); MIC50 (Pseudomonas aeruginosa [19]): 0.25 µg/mL (≈ 0.595 µM); MIC90 (Pseudomonas aeruginosa [19]): 2 µg/mL (≈ 4.76 µM)

From ChEMBL document CHEMBL1153560, “In vitro activities of doripenem and six comparator drugs against 423 aerobic and anaerobic bacterial isolates from infected diabetic foot wounds” (2008)
